Measured values published in publication PMC9540525 (Cancer, 2022).
Entries after “also recorded” stand apart in the source; their conditions may differ.

Assay: Phase 1 study CC-90011-ST-001: safety, adverse events
Format: in vivo, human
Procedure, shortened: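 Treated population: all patients given at least one oral dose of test compound (once weekly, 28-day cycles; expansion 60 mg). Adverse events were graded by NCI CTCAE v4.03. Dose reductions were permitted in any cycle, including cycle 1. Treatment could be interrupted for up to 4 weeks, until toxicity returned to grade ≤1 or baseline.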

[1] = dose escalation, n = 50, patients (%)
[2] = dose expansion, NEN, n = 16, patients (%)
[3] = dose expansion, R/R MZL, n = 3, patients (%)
[4] = dose expansion, n = 19, patients (%)

Compound: COc1ccc(-c2c(-c3ccc(C#N)c(F)c3)nc(N3CCC(N)CC3)n(C)c2=O)cc1F [CC‐90011]
- TEAE any grade: Abdominal pain [1]: 7 (14)
- TEAE any grade: Acute kidney injury [1]: 1 (2)
- TEAE any grade: Anemia [1]: 14 (28)
- TEAE any grade: Arthralgia [1]: 9 (18)
- TEAE any grade: Back pain [1]: 7 (14)
- TEAE any grade: Bone pain [1]: 1 (2)
- TEAE any grade: Bronchitis [1]: 2 (4)
- TEAE any grade: Constipation [1]: 11 (22)
- TEAE any grade: Cough [1]: 6 (12)
- TEAE any grade: Decreased appetite [1]: 10 (20)
- TEAE any grade: Diarrhea [1]: 10 (20)
- TEAE any grade: Dizziness [1]: 3 (6)
- TEAE any grade: Dysgeusia [1]: 3 (6)
- TEAE any grade: Dyspnea [1]: 5 (10)
- TEAE any grade: Epistaxis [1]: 2 (4)
- TEAE any grade: Fatigue/asthenia [1]: 24 (48)
- TEAE any grade: Headache [1]: 5 (10)
- TEAE any grade: Hepatic pain [1]: 1 (2)
- TEAE any grade: Hypokalemia [1]: 5 (10)
- TEAE any grade: Increased ALT [1]: 6 (12)
- TEAE any grade: Increased AST [1]: 6 (12)
- TEAE any grade: Lipase increased [1]: 2 (4)
- TEAE any grade: Musculoskeletal pain [1]: 1 (2)
- TEAE any grade: Nausea [1]: 11 (22)
- TEAE any grade: Neutropenia [1]: 6 (12)
- TEAE any grade: Peripheral sensory neuropathy [1]: 2 (4)
- TEAE any grade: Pruritus [1]: 3 (6)
- TEAE any grade: Pyrexia [1]: 10 (20)
- TEAE any grade: Sciatica [1]: 1 (2)
- TEAE any grade: Thrombocytopenia [1]: 23 (46)
- TEAE any grade: Tumor pain [1]: 5 (10)
- TEAE any grade: Vomiting [1]: 14 (28)
- TEAE any grade: ≥1 event [1]: 48 (96)
- TEAE grade 3/4: Abdominal pain [1]: 0 (0)
- TEAE grade 3/4: Acute kidney injury [1]: 0 (0)
- TEAE grade 3/4: Anemia [1]: 3 (6)
- TEAE grade 3/4: Arthralgia [1]: 0 (0)
- TEAE grade 3/4: Back pain [1]: 0 (0)
- TEAE grade 3/4: Bone pain [1]: 1 (2)
- TEAE grade 3/4: Bronchitis [1]: 0 (0)
- TEAE grade 3/4: Constipation [1]: 0 (0)
- TEAE grade 3/4: Cough [1]: 0 (0)
- TEAE grade 3/4: Decreased appetite [1]: 1 (2)
- TEAE grade 3/4: Diarrhea [1]: 1 (2)
- TEAE grade 3/4: Dizziness [1]: 0 (0)
- TEAE grade 3/4: Dysgeusia [1]: 0 (0)
- TEAE grade 3/4: Dyspnea [1]: 0 (0)
- TEAE grade 3/4: Epistaxis [1]: 0 (0)
- TEAE grade 3/4: Fatigue/asthenia [1]: 1 (2)
- TEAE grade 3/4: Headache [1]: 0 (0)
- TEAE grade 3/4: Hepatic pain [1]: 0 (0)
- TEAE grade 3/4: Hypokalemia [1]: 1 (2)
- TEAE grade 3/4: Increased ALT [1]: 2 (4)
- TEAE grade 3/4: Increased AST [1]: 1 (2)
- TEAE grade 3/4: Lipase increased [1]: 2 (4)
- TEAE grade 3/4: Musculoskeletal pain [1]: 0 (0)
- TEAE grade 3/4: Nausea [1]: 0 (0)
- TEAE grade 3/4: Neutropenia [1]: 4 (8)
- TEAE grade 3/4: Peripheral sensory neuropathy [1]: 0 (0)
- TEAE grade 3/4: Pruritus [1]: 0 (0)
- TEAE grade 3/4: Pyrexia [1]: 0 (0)
- TEAE grade 3/4: Sciatica [1]: 0 (0)
- TEAE grade 3/4: Thrombocytopenia [1]: 12 (24)
- TEAE grade 3/4: Tumor pain [1]: 1 (2)
- TEAE grade 3/4: Vomiting [1]: 0 (0)
- TEAE grade 3/4: ≥1 event [1]: 24 (48)
- TEAE leading to treatment discontinuation (dose expansion): No patients; also recorded: none of the TEAEs
- febrile neutropenia (dose expansion): no febrile neutropenia was observed
- anemia leading to a dose reduction, patients (dose expansion, 19 patients): 5%
- hematologic events leading to a dose interruption, patients (dose expansion, 19 patients): 47%
- neutropenia leading to a dose reduction, patients (dose expansion, 19 patients): 5%
- patients with at least one TEAE leading to a dose interruption (dose expansion, 19 patients): 58%
- patients with at least one TEAE leading to a dose reduction (dose expansion, 19 patients): 26%
- thrombocytopenia leading to a dose reduction, patients (dose expansion, 19 patients): 26%
- TRAE grade 3/4: Thrombocytopenia (dose expansion, NEN cohort, n=16): 6 n (%)
- TEAE any grade: Abdominal pain [2]: 0 (0)
- TEAE any grade: Acute kidney injury [2]: 1 (6)
- TEAE any grade: Anemia [2]: 6 (38)
- TEAE any grade: Arthralgia [2]: 6 (38)
- TEAE any grade: Back pain [2]: 1 (6)
- TEAE any grade: Bone pain [2]: 2 (13)
- TEAE any grade: Bronchitis [2]: 2 (13)
- TEAE any grade: Constipation [2]: 5 (31)
- TEAE any grade: Cough [2]: 3 (19)
- TEAE any grade: Decreased appetite [2]: 3 (19)
- TEAE any grade: Diarrhea [2]: 5 (31)
- TEAE any grade: Dizziness [2]: 2 (13)
- TEAE any grade: Dysgeusia [2]: 4 (25)
- TEAE any grade: Dyspnea [2]: 2 (13)
- TEAE any grade: Epistaxis [2]: 3 (19)
- TEAE any grade: Fatigue/asthenia [2]: 9 (56)
- TEAE any grade: Headache [2]: 0 (0)
- TEAE any grade: Hepatic pain [2]: 2 (13)
- TEAE any grade: Hypokalemia [2]: 2 (13)
- TEAE any grade: Increased ALT [2]: 0 (0)
- TEAE any grade: Increased AST [2]: 1 (6)
- TEAE any grade: Lipase increased [2]: 2 (13)
- TEAE any grade: Musculoskeletal pain [2]: 1 (6)
- TEAE any grade: Nausea [2]: 5 (31)
- TEAE any grade: Neutropenia [2]: 3 (19)
- TEAE any grade: Peripheral sensory neuropathy [2]: 2 (13)
- TEAE any grade: Pruritus [2]: 2 (13)
- TEAE any grade: Pyrexia [2]: 0 (0)
- TEAE any grade: Sciatica [2]: 2 (13)
- TEAE any grade: Tumor pain [2]: 0 (0)
- TEAE any grade: Vomiting [2]: 2 (13)
- TEAE grade 3/4: Abdominal pain [2]: 0 (0)
- TEAE grade 3/4: Acute kidney injury [2]: 0 (0)
- TEAE grade 3/4: Anemia [2]: 1 (6)
- TEAE grade 3/4: Arthralgia [2]: 0 (0)
- TEAE grade 3/4: Back pain [2]: 0 (0)
- TEAE grade 3/4: Bone pain [2]: 0 (0)
- TEAE grade 3/4: Bronchitis [2]: 0 (0)
- TEAE grade 3/4: Constipation [2]: 0 (0)
- TEAE grade 3/4: Cough [2]: 0 (0)
- TEAE grade 3/4: Decreased appetite [2]: 0 (0)
- TEAE grade 3/4: Diarrhea [2]: 0 (0)
- TEAE grade 3/4: Dizziness [2]: 0 (0)
- TEAE grade 3/4: Dysgeusia [2]: 0 (0)
- TEAE grade 3/4: Dyspnea [2]: 0 (0)
- TEAE grade 3/4: Epistaxis [2]: 0 (0)
- TEAE grade 3/4: Headache [2]: 0 (0)
- TEAE grade 3/4: Hepatic pain [2]: 1 (6)
- TEAE grade 3/4: Hypokalemia [2]: 0 (0)
- TEAE grade 3/4: Increased ALT [2]: 0 (0)
- TEAE grade 3/4: Increased AST [2]: 0 (0)
- TEAE grade 3/4: Lipase increased [2]: 0 (0)
- TEAE grade 3/4: Musculoskeletal pain [2]: 0 (0)
- TEAE grade 3/4: Nausea [2]: 0 (0)
- TEAE grade 3/4: Peripheral sensory neuropathy [2]: 0 (0)
- TEAE grade 3/4: Pruritus [2]: 0 (0)
- TEAE grade 3/4: Pyrexia [2]: 0 (0)
- TEAE grade 3/4: Sciatica [2]: 0 (0)
- TEAE grade 3/4: Tumor pain [2]: 0 (0)
- TEAE grade 3/4: Vomiting [2]: 0 (0)
- TEAE any grade: Abdominal pain [3]: 0 (0)
- TEAE any grade: Acute kidney injury [3]: 1 (33)
- TEAE any grade: Anemia [3]: 1 (33)
- TEAE any grade: Arthralgia [3]: 0 (0)
- TEAE any grade: Back pain [3]: 0 (0)
- TEAE any grade: Bone pain [3]: 1 (33)
- TEAE any grade: Bronchitis [3]: 0 (0)
- TEAE any grade: Constipation [3]: 1 (33)
- TEAE any grade: Cough [3]: 1 (33)
- TEAE any grade: Decreased appetite [3]: 0 (0)
- TEAE any grade: Diarrhea [3]: 0 (0)
- TEAE any grade: Dizziness [3]: 0 (0)
- TEAE any grade: Dysgeusia [3]: 0 (0)
- TEAE any grade: Dyspnea [3]: 1 (33)
- TEAE any grade: Epistaxis [3]: 0 (0)
- TEAE any grade: Headache [3]: 0 (0)
- TEAE any grade: Hepatic pain [3]: 0 (0)
- TEAE any grade: Hypokalemia [3]: 0 (0)
- TEAE any grade: Increased ALT [3]: 0 (0)
- TEAE any grade: Increased AST [3]: 0 (0)
- TEAE any grade: Lipase increased [3]: 0 (0)
- TEAE any grade: Musculoskeletal pain [3]: 0 (0)
- TEAE any grade: Nausea [3]: 1 (33)
- TEAE any grade: Neutropenia [3]: 1 (33)
- TEAE any grade: Peripheral sensory neuropathy [3]: 0 (0)
- TEAE any grade: Pruritus [3]: 0 (0)
- TEAE any grade: Pyrexia [3]: 0 (0)
- TEAE any grade: Sciatica [3]: 0 (0)
- TEAE any grade: Tumor pain [3]: 1 (33)
- TEAE any grade: Vomiting [3]: 0 (0)
- TEAE grade 3/4: Abdominal pain [3]: 0 (0)
- TEAE grade 3/4: Acute kidney injury [3]: 0 (0)
- TEAE grade 3/4: Anemia [3]: 0 (0)
- TEAE grade 3/4: Arthralgia [3]: 0 (0)
- TEAE grade 3/4: Back pain [3]: 0 (0)
- TEAE grade 3/4: Bone pain [3]: 0 (0)
- TEAE grade 3/4: Bronchitis [3]: 0 (0)
- TEAE grade 3/4: Constipation [3]: 0 (0)
- TEAE grade 3/4: Cough [3]: 0 (0)
- TEAE grade 3/4: Decreased appetite [3]: 0 (0)
- TEAE grade 3/4: Diarrhea [3]: 0 (0)
- TEAE grade 3/4: Dizziness [3]: 0 (0)
- TEAE grade 3/4: Dysgeusia [3]: 0 (0)
- TEAE grade 3/4: Dyspnea [3]: 0 (0)
- TEAE grade 3/4: Epistaxis [3]: 0 (0)
- TEAE grade 3/4: Fatigue/asthenia [3]: 0 (0)
- TEAE grade 3/4: Headache [3]: 0 (0)
- TEAE grade 3/4: Hepatic pain [3]: 0 (0)
- TEAE grade 3/4: Hypokalemia [3]: 0 (0)
- TEAE grade 3/4: Increased ALT [3]: 0 (0)
- TEAE grade 3/4: Increased AST [3]: 0 (0)
- TEAE grade 3/4: Lipase increased [3]: 0 (0)
- TEAE grade 3/4: Musculoskeletal pain [3]: 0 (0)
- TEAE grade 3/4: Nausea [3]: 0 (0)
- TEAE grade 3/4: Peripheral sensory neuropathy [3]: 0 (0)
- TEAE grade 3/4: Pruritus [3]: 0 (0)
- TEAE grade 3/4: Pyrexia [3]: 0 (0)
- TEAE grade 3/4: Sciatica [3]: 0 (0)
- TEAE grade 3/4: Thrombocytopenia [3]: 0 (0)
- TEAE grade 3/4: Tumor pain [3]: 0 (0)
- TEAE grade 3/4: Vomiting [3]: 0 (0)
- TEAE any grade: ≥1 event [4]: 19 (100)
- TEAE grade 3/4: ≥1 event [4]: 13 (68)
- Serious TEAE: Anemia (dose expansion, n=19): 1 n (%)
- Serious TEAE: Biliary tract infection (dose expansion, n=19): 1 n (%)
- Serious TEAE: Chest pain (dose expansion, n=19): 1 n (%)
- Serious TEAE: Fatigue (dose expansion, n=19): 1 n (%)
- Serious TEAE: General health deterioration (dose expansion, n=19): 1 n (%)
- Serious TEAE: Hepatic hemorrhage (dose expansion, n=19): 1 n (%)
- Serious TEAE: Hepatic pain (dose expansion, n=19): 1 n (%)
- Serious TEAE: Oxygen saturation decreased (dose expansion, n=19): 1 n (%)
- Serious TEAE: Pulmonary hemorrhage (dose expansion, n=19): 1 n (%)
- Serious TEAE: Respiratory failure (dose expansion, n=19): 1 n (%)
- Serious TEAE: Thrombocytopenia (dose expansion, n=19): 1 n (%)
- Serious TEAE: Upper respiratory tract infection (dose expansion, n=19): 1 n (%)
- TEAE with an outcome of death (dose expansion, upper respiratory tract infection, not considered treatment-related): One patient
- new safety concerns or late toxicities with longer follow-up (follow-up of approximately 5 years and >4 years of treatment): No new safety concerns or late toxicities were identified
